Reference: ChEMBL document CHEMBL3792373, “Anti-methicillin resistant Staphylococcus aureus activity, synergism with oxacillin and molecular docking studies of metronidazole-triazole hybrids” (Eur J Med Chem, 2016)
Converted amounts (≈) assume the structure as drawn.

What was measured:
[1] = Cytotoxicity against human THP1 cells upto 50 uM treated 3 times per week for 14 days by MTT assay; assay type: cell-based; conditions: thp-1, 336 h
Staphylococcus aureus [2] = assay: Bactericidal activity against methicillin-resistant Staphylococcus aureus isolate 1a assessed as reduction in colony counts at 32 ug/ml after 8 hrs by pour plate method (reference value: 8.30 +/- 0.442 log10CFU/ml); assay type: functional
Staphylococcus aureus [3] = assay: Bactericidal activity against methicillin-resistant Staphylococcus aureus isolate 1a assessed as reduction in colony counts at 32 ug/ml after 4 hrs by pour plate method (reference value: 6.14 +/- 0.456 log10CFU/ml); assay type: functional
Staphylococcus aureus [4] = assay: Bactericidal activity against methicillin-resistant Staphylococcus aureus isolate 1a assessed as reduction in colony counts at 32 ug/ml after 16 hrs by pour plate method (reference value: 12.50 +/- 0.291 log10CFU/ml); assay type: functional
Staphylococcus aureus [5] = assay: Bactericidal activity against methicillin-resistant Staphylococcus aureus isolate 1a assessed as reduction in colony counts at 32 ug/ml after 24 hrs by pour plate method (reference value: 12.64 +/- 0.224 log10CFU/ml); assay type: functional
Staphylococcus aureus [6] = assay: Bactericidal activity against methicillin-resistant Staphylococcus aureus isolate 1a assessed as reduction in colony counts at 32 ug/ml after 20 hrs by pour plate method (reference value: 12.73 +/- 0.223 log10CFU/ml); assay type: functional
Staphylococcus aureus [7] = assay: Bactericidal activity against methicillin-resistant Staphylococcus aureus isolate 1a assessed as reduction in colony counts at 32 ug/ml after 12 hrs by pour plate method (reference value: 10.12 +/- 0.428 log10CFU/ml); assay type: functional
Staphylococcus aureus [8] = assay: Antimicrobial activity against methicillin-resistant Staphylococcus aureus isolate 3a after 24 hrs by agar plate dilution method; assay type: functional
Outline: (§1)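 Clinical MRSA isolates from axilla/nasal swabs, identified by mannitol salt agar, Gram stain and coagulase test. Agar plate dilution with compound series 0.03–128 µg/mL. Inoculum suspended in water to McFarland 0.5. Incubation 24 h at 37 °C. MIC read as the lowest level without white growth spots. Dilution series quality-controlled with S. aureus NCTC 6571.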

Staphylococcus aureus [9] = assay: Antimicrobial activity against methicillin-resistant Staphylococcus aureus isolate 19a after 24 hrs by agar plate dilution method; assay type: functional; outline: as §1
Staphylococcus aureus [10] = assay: Antimicrobial activity against methicillin-resistant Staphylococcus aureus isolate 16a after 24 hrs by agar plate dilution method; assay type: functional; outline: as §1
Staphylococcus aureus [11] = assay: Antimicrobial activity against methicillin-resistant Staphylococcus aureus isolate 17a after 24 hrs by agar plate dilution method; assay type: functional; outline: as §1
Staphylococcus aureus [12] = assay: Antimicrobial activity against methicillin-resistant Staphylococcus aureus isolate 7a after 24 hrs by agar plate dilution method; assay type: functional
Outline: (§2)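 Clinical MRSA isolates, from axilla/nasal swabs and identified by mannitol salt agar, Gram stain and coagulase test. […] Inoculum adjusted to McFarland 0.5 in water. Plates incubated 24 h at 37 °C and scored for growth spots. Dilution series quality-controlled with S. aureus NCTC 6571. Combination lines used a 1:1 mixture with oxacillin.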

Staphylococcus aureus [13] = assay: Antimicrobial activity against methicillin-resistant Staphylococcus aureus isolate 13a after 24 hrs by agar plate dilution method; assay type: functional; outline: as §1
Staphylococcus aureus [14] = assay: Antimicrobial activity against methicillin-resistant Staphylococcus aureus isolate 2a after 24 hrs by agar plate dilution method; assay type: functional; outline: as §1
Staphylococcus aureus [15] = assay: Antimicrobial activity against methicillin-resistant Staphylococcus aureus isolate 8a after 24 hrs by agar plate dilution method; assay type: functional; outline: as §2
Staphylococcus aureus [16] = assay: Antimicrobial activity against methicillin-resistant Staphylococcus aureus isolate 22a after 24 hrs by agar plate dilution method; assay type: functional; outline: as §1
Staphylococcus aureus [17] = assay: Antimicrobial activity against methicillin-resistant Staphylococcus aureus isolate 4a after 24 hrs by agar plate dilution method; assay type: functional; outline: as §1
Staphylococcus aureus [18] = assay: Antimicrobial activity against methicillin-resistant Staphylococcus aureus isolate 25a after 24 hrs by agar plate dilution method; assay type: functional; outline: as §1
Staphylococcus aureus [19] = assay: Antimicrobial activity against methicillin-resistant Staphylococcus aureus isolate 14a after 24 hrs by agar plate dilution method; assay type: functional; outline: as §1
Staphylococcus aureus [20] = assay: Antimicrobial activity against methicillin-resistant Staphylococcus aureus isolate 29a after 24 hrs by agar plate dilution method; assay type: functional; outline: as §1
Staphylococcus aureus [21] = assay: Antimicrobial activity against methicillin-resistant Staphylococcus aureus isolate 30a after 24 hrs by agar plate dilution method; assay type: functional; outline: as §1
Staphylococcus aureus [22] = assay: Antimicrobial activity against methicillin-resistant Staphylococcus aureus isolate 20a after 24 hrs by agar plate dilution method; assay type: functional; outline: as §1
Staphylococcus aureus [23] = assay: Antimicrobial activity against methicillin-resistant Staphylococcus aureus isolate 6a after 24 hrs by agar plate dilution method; assay type: functional; outline: as §2
Staphylococcus aureus [24] = assay: Antimicrobial activity against methicillin-resistant Staphylococcus aureus isolate 5a after 24 hrs by agar plate dilution method; assay type: functional; outline: as §2
Staphylococcus aureus [25] = assay: Antimicrobial activity against methicillin-resistant Staphylococcus aureus isolate 28a after 24 hrs by agar plate dilution method; assay type: functional; outline: as §1
Staphylococcus aureus [26] = assay: Antimicrobial activity against methicillin-resistant Staphylococcus aureus isolate 27a after 24 hrs by agar plate dilution method; assay type: functional; outline: as §1
Staphylococcus aureus [27] = assay: Antimicrobial activity against methicillin-resistant Staphylococcus aureus isolate 18a after 24 hrs by agar plate dilution method; assay type: functional; outline: as §1
Staphylococcus aureus [28] = assay: Antimicrobial activity against methicillin-resistant Staphylococcus aureus isolate 9a after 24 hrs by agar plate dilution method; assay type: functional; outline: as §2
Staphylococcus aureus [29] = assay: Antimicrobial activity against methicillin-resistant Staphylococcus aureus isolate 26a after 24 hrs by agar plate dilution method; assay type: functional; outline: as §1
Staphylococcus aureus [30] = assay: Antimicrobial activity against methicillin-resistant Staphylococcus aureus isolate 15a after 24 hrs by agar plate dilution method; assay type: functional; outline: as §1
Staphylococcus aureus [31] = assay: Antimicrobial activity against methicillin-resistant Staphylococcus aureus isolate 23a after 24 hrs by agar plate dilution method; assay type: functional; outline: as §1
Staphylococcus aureus [32] = assay: Antimicrobial activity against methicillin-resistant Staphylococcus aureus isolate 12a after 24 hrs by agar plate dilution method; assay type: functional; outline: as §1
Staphylococcus aureus [33] = assay: Antimicrobial activity against methicillin-resistant Staphylococcus aureus isolate 11a after 24 hrs by agar plate dilution method; assay type: functional; outline: as §1
Staphylococcus aureus [34] = assay: Antimicrobial activity against methicillin-resistant Staphylococcus aureus isolate 21a after 24 hrs by agar plate dilution method; assay type: functional; outline: as §1
Staphylococcus aureus [35] = assay: Antimicrobial activity against methicillin-resistant Staphylococcus aureus isolate 10a after 24 hrs by agar plate dilution method; assay type: functional; outline: as §1
Staphylococcus aureus [36] = assay: Antimicrobial activity against methicillin-resistant Staphylococcus aureus isolate 1a after 24 hrs by agar plate dilution method; assay type: functional; outline: as §1
Staphylococcus aureus [37] = assay: Antimicrobial activity against methicillin-resistant Staphylococcus aureus isolate 24a after 24 hrs by agar plate dilution method; assay type: functional; outline: as §1

Cc1ncc([N+](=O)[O-])n1CCn1cc(COc2ccc(C(C)(C)C)cc2)nn1
Activity [1]: Non-toxic

Cc1ncc([N+](=O)[O-])n1CCn1cc(CNc2cccc(Cl)c2)nn1
Activity [1]: Non-toxic

Cc1ncc([N+](=O)[O-])n1CCn1cc(CNc2ccccc2Cl)nn1
Activity [1]: Non-toxic

Cc1ncc([N+](=O)[O-])n1CCn1cc(CNc2ccc(F)cc2)nn1
Activity [1]: Non-toxic

Cc1cccc(OCc2cn(CCn3c([N+](=O)[O-])cnc3C)nn2)c1C
Activity [1]: Non-toxic

Cc1ncc([N+](=O)[O-])n1CCn1cc(COc2ccc(Cl)cc2Cl)nn1
Activity [1]: Non-toxic

Cc1ncc([N+](=O)[O-])n1CCn1cc(COc2cccc3ccccc23)nn1
Activity [1]: Non-toxic

Cc1ncc([N+](=O)[O-])n1CCn1cc(COCc2ccccc2)nn1
Activity [1]: Non-toxic

Cc1ncc([N+](=O)[O-])n1CCn1cc(CNc2ccc(Br)cc2)nn1
Activity [1]: Non-toxic

Cc1ncc([N+](=O)[O-])n1CCn1cc(CNc2ccccc2)nn1
Activity [1]: Non-toxic

Cc1ccccc1NCc1cn(CCn2c([N+](=O)[O-])cnc2C)nn1
Activity [1]: Non-toxic

Cc1ncc([N+](=O)[O-])n1CCn1cc([Si](C)(C)C)nn1
Activity [1]: Non-toxic

Cc1ncc([N+](=O)[O-])n1CCn1cc(COc2ccc(C(C)C)cc2)nn1
Activity [1]: Non-toxic

CCCc1cn(CCn2c([N+](=O)[O-])cnc2C)nn1
Activity [1]: Non-toxic

Cc1ncc([N+](=O)[O-])n1CCn1cc(CNc2ccccc2F)nn1
Activity [1]: Non-toxic

Cc1ncc([N+](=O)[O-])n1CCn1cc(CNc2cc(Cl)c(Cl)cc2Cl)nn1
Activity [1]: Non-toxic

Cc1ncc([N+](=O)[O-])n1CCn1cc(CNc2ccccn2)nn1
Activity [1]: Non-toxic

Cc1ncc([N+](=O)[O-])n1CCn1cc(COc2c(C(C)(C)C)cc(C(C)(C)C)cc2C(C)(C)C)nn1
Activity [1]: Non-toxic

Cc1ncc([N+](=O)[O-])n1CCn1cc(CNc2cccc(F)c2)nn1
Activity [1]: Non-toxic

COc1cc(NCc2cn(CCn3c([N+](=O)[O-])cnc3C)nn2)cc(OC)c1
Activity [1]: Non-toxic

Cc1ncc([N+](=O)[O-])n1CCn1cc(CNc2cccc(Cl)c2Cl)nn1
Activity [1]: Non-toxic

Cc1ncc([N+](=O)[O-])n1CCn1cc(CNCCc2ccccc2)nn1
Activity [1]: Non-toxic

Cc1ccc(OCc2cn(CCn3c([N+](=O)[O-])cnc3C)nn2)cc1
Activity [1]: Non-toxic

Cc1ncc([N+](=O)[O-])n1CCn1cc(COc2ccc([N+](=O)[O-])cc2)nn1
Activity [1]: Non-toxic

Cc1ncc([N+](=O)[O-])n1CCn1cc(COc2ccccc2)nn1
Activity [1]: Non-toxic

CCC(=O)OCc1cn(CCn2c([N+](=O)[O-])cnc2C)nn1
Activity [1]: Non-toxic

Cc1ncc([N+](=O)[O-])n1CCn1cc(COC2CCCCO2)nn1 (stereo unspecified)
Activity [1]: Non-toxic

Cc1ncc([N+](=O)[O-])n1CCn1cc(COc2ccccc2Cl)nn1
Activity [1]: Non-toxic

Cc1ncc([N+](=O)[O-])n1CCn1cc(-c2ccccc2)nn1
Activity [1]: Non-toxic

Cc1ncc([N+](=O)[O-])n1CCn1cc(COc2ccc(C=O)cc2)nn1
Activity [1]: Non-toxic

Cc1ncc([N+](=O)[O-])n1CCn1cc(C2(O)CCCCC2)nn1
Activity [1]: Non-toxic

Cc1ccccc1OCc1cn(CCn2c([N+](=O)[O-])cnc2C)nn1
Activity [1]: Non-toxic

Cc1ncc([N+](=O)[O-])n1CCn1cc(COc2ccccc2C=O)nn1
Activity [1]: Non-toxic

Cc1ncc([N+](=O)[O-])n1CCn1cc(CBr)nn1
Activity [1]: Non-toxic

Cc1ncc([N+](=O)[O-])n1CCO [METRONIDAZOLE]
Activity (Staphylococcus aureus [2]): 6.45 log10CFU/ml | Activity (Staphylococcus aureus [3]): 5.91 log10CFU/ml | Activity (Staphylococcus aureus [4]): 8.25 log10CFU/ml | Activity (Staphylococcus aureus [5]): 8.3 log10CFU/ml | Activity (Staphylococcus aureus [6]): 8.14 log10CFU/ml | Activity (Staphylococcus aureus [7]): 8.01 log10CFU/ml

Cc1onc(-c2ccccc2)c1C(=O)N[C@@H]1C(=O)N2[C@@H]1SC(C)(C)[C@@H]2C(=O)O [OXACILLIN]
MIC (Staphylococcus aureus [8]): > 128 µg/mL | MIC (Staphylococcus aureus [9]): > 128 µg/mL | MIC (Staphylococcus aureus [10]): > 128 µg/mL | Activity (Staphylococcus aureus [2]): 7.62 log10CFU/ml | MIC (Staphylococcus aureus [11]): > 128 µg/mL | MIC (Staphylococcus aureus [12]): > 128 µg/mL | MIC (Staphylococcus aureus [13]): > 128 µg/mL | MIC (Staphylococcus aureus [14]): > 128 µg/mL | MIC (Staphylococcus aureus [15]): > 128 µg/mL | MIC (Staphylococcus aureus [16]): 32 µg/mL (≈ 79.7 µM) | MIC (Staphylococcus aureus [17]): > 128 µg/mL | MIC (Staphylococcus aureus [18]): 64 µg/mL (≈ 159 µM) | MIC (Staphylococcus aureus [19]): > 128 µg/mL | MIC (Staphylococcus aureus [20]): 32 µg/mL (≈ 79.7 µM) | MIC (Staphylococcus aureus [21]): 64 µg/mL (≈ 159 µM) | Activity (Staphylococcus aureus [3]): 6.05 log10CFU/ml | MIC (Staphylococcus aureus [22]): > 128 µg/mL | MIC (Staphylococcus aureus [23]): > 128 µg/mL | Activity (Staphylococcus aureus [4]): 11.2 log10CFU/ml | MIC (Staphylococcus aureus [24]): > 128 µg/mL | MIC (Staphylococcus aureus [25]): 128 µg/mL (≈ 319 µM) | MIC (Staphylococcus aureus [26]): 32 µg/mL (≈ 79.7 µM) | MIC (Staphylococcus aureus [27]): > 128 µg/mL | MIC (Staphylococcus aureus [28]): > 128 µg/mL | MIC (Staphylococcus aureus [29]): 32 µg/mL (≈ 79.7 µM) | MIC (Staphylococcus aureus [30]): > 128 µg/mL | MIC (Staphylococcus aureus [31]): 64 µg/mL (≈ 159 µM) | MIC (Staphylococcus aureus [32]): > 128 µg/mL | Activity (Staphylococcus aureus [5]): 12.34 log10CFU/ml | MIC (Staphylococcus aureus [33]): > 128 µg/mL | MIC (Staphylococcus aureus [34]): 64 µg/mL (≈ 159 µM) | Activity (Staphylococcus aureus [6]): 11.95 log10CFU/ml | MIC (Staphylococcus aureus [35]): > 128 µg/mL | Activity (Staphylococcus aureus [7]): 8.35 log10CFU/ml | MIC (Staphylococcus aureus [36]): > 128 µg/mL | MIC (Staphylococcus aureus [37]): 16 µg/mL (≈ 39.9 µM)
